Compound activity (PubChem)
Sampled rows, rich in hits. Any-hit rate of the full collection: about 6%.
HUVEC inhibit – human endothelial cell proliferation inhibition. HUVEC proliferation, CellTiter-Glo luminescence, 72 h; stronger effect = lower value. viability, % at 10 µM (by protocol). 1.1% of 86,000 active;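 active = viability at or below 30%; inactive = viability above 30%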;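 also: 100% = median luminescence of DMSO-only cell control wells on each plate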
Fibroblast inh – blocks proliferation of human lung fibroblasts; LL 47 human lung fibroblast viability, ATP luminescence; stronger effect = lower value; viability, % at 10 µM; 1.1% of 85,000 active;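 active = viability at or below 50% in the single dose screen; inactive = viability above 50%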;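 also: compound exposure lasted 72 h before the ATP readout; 100% = median luminescence of untreated cell-only wells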
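material = human LL 47 lung fibroblast cells | dosing = compounds added from tenfold dosing solution, 0.1% DMSO final | timing = overnight cell rest, 72 h compound treatment at 37 °C | measured by = CellTiter-Glo luminescence measuring cellular ATP | evaluation = % viability versus median cells-only luminescence | control set = cell-only wells, no compound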
cytoskel mod – alters cytoskeleton assembly in HUVEC cells | 0.18% of 91,000 active | inhibition, % at 2 µM | HUVEC TNFa F-actin phalloidin imaging, high content;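 active = inhibition above the batch mean plus 3 SD and confirmed as a hit by visual image inspection, cut at about 30% in these data, passing the limit was not always enough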
H69AR growth 86K – growth inhibitors of human H69AR lung tumor cells. H69AR lung tumor viability, ATP luminescence, 72 h; stronger effect = lower value. viability, % at 10 µM. 6% of 85,000 active. AID 598;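 active = viability at or below 40%; inactive = viability above 40%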;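 also: multidrug resistant small cell line overexpressing MRP-1 efflux transporter; 100% = mean luminescence of untreated control wells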
Jurkat tox 60K – reduces viability or proliferation of Jurkat cells; Jurkat E6.1 viability, ATP luminescence, 48 h; inhibition, % at 4 µM; 1.2% of 56,000 active;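 active = inhibition above the mean inhibition of all tested compounds plus 3 SD, cut at about 28% in these data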
PTK2B oligo ant – Pyk2 (human) oligomerization antagonism; z-score (the deposit names both 25 µM and 10 µM); Q14289; Q293 cells, Pyk2 FERM NanoBiT luminescence; stronger effect = lower value; 0.83% of 99,000 active;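 active = Z-score of -3 or lower, scaled per plate to the spread of control and sample wells; inactive = z-score above -3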;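 also: negative z-score means lost luminescence so less FERM oligomerization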
Target sequence (Q14289 whole entry, looked up): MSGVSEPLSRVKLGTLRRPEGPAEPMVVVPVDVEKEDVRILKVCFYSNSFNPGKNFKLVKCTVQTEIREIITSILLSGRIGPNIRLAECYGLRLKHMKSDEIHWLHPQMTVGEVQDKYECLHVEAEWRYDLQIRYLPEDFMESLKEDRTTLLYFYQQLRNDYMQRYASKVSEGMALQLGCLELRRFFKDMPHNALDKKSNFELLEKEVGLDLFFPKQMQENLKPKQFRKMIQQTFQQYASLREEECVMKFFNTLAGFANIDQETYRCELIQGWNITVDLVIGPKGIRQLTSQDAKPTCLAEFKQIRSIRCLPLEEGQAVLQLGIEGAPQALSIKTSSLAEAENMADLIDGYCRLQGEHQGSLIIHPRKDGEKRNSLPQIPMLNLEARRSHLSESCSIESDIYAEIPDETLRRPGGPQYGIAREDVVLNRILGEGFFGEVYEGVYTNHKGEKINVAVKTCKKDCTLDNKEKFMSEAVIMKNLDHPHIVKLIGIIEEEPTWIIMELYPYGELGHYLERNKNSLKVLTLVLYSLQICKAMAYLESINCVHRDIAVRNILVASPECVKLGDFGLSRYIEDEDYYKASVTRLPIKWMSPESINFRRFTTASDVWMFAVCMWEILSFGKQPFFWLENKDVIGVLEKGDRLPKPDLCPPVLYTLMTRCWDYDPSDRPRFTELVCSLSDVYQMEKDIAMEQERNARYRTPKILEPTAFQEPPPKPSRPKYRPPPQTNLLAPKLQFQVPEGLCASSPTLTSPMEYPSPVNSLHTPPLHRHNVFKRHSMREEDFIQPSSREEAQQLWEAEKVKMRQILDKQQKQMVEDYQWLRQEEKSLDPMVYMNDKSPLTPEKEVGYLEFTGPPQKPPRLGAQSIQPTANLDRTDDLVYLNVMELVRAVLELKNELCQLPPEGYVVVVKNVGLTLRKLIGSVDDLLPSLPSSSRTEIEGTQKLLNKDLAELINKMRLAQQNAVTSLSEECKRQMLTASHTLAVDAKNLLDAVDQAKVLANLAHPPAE
* = called active by the depositor.

Results for Cc1ccc(OCC(=O)Nc2ccc(-c3nc4ncccc4o3)cc2)c(C)c1 ?
HUVEC inhibit: 70.9; Fibroblast inh: 97.3; cytoskel mod: -13.1; H69AR growth 86K: 33.5*; Jurkat tox 60K: -6.5; PTK2B oligo ant: 1.45

Results for CCC(=O)Nc1cc(-c2nn(C)c(=O)c3ccccc23)ccc1OC ?
cytoskel mod: 18.0; Jurkat tox 60K: 0.1; PTK2B oligo ant: 0.78

How did N#CC1=C(N)NC(SCc2ccc(Cl)cc2)=C(C#N)C12CCCCC2 do in these assays?
HUVEC inhibit: 44.5; Fibroblast inh: 85.1; cytoskel mod: -8.6; H69AR growth 86K: 13.1*; PTK2B oligo ant: -0.86

How did CCOC(=O)c1[nH]c(C)c(C(=O)Nc2cc(Cl)ccc2C)c1C do in these assays?
HUVEC inhibit: 65.0; Fibroblast inh: 59.2; H69AR growth 86K: 24.5*; Jurkat tox 60K: 88.3*; PTK2B oligo ant: -0.47

How did CNc1nc(Nc2ccc(C(C)=O)cc2)nc(OC(C(F)(F)F)C(F)(F)F)n1 do in these assays?
cytoskel mod: 12.9; PTK2B oligo ant: -3.19*

How did Cc1ccc(CNc2nc3ccccc3n3nnnc23)cc1 do in these assays?
HUVEC inhibit: 89.3; Fibroblast inh: 100.1; H69AR growth 86K: 29.6*; Jurkat tox 60K: -13.6; PTK2B oligo ant: -0.14

How did COCCN1Cc2cccc(C(=O)Nc3ccc(S(=O)(=O)N4CCCCCC4)cc3)c2C1=O do in these assays?
HUVEC inhibit: 47.4; Fibroblast inh: 78.9; H69AR growth 86K: 25.0*; Jurkat tox 60K: -4.5

Results for CC(=O)n1c2ccccc2c2ccccc21 ?
cytoskel mod: 14.9; PTK2B oligo ant: 1.38

What do the screens show for `CCOC(=O)C1=C(C)N=c2s/c(=C3\C(=O)Nc4ccccc43)c(=O)n2C1c1ccc2c(c1)OCO2` (centres undefined)?
HUVEC inhibit: 72.5; Fibroblast inh: 91.3; cytoskel mod: -12.6; H69AR growth 86K: 27.1*; Jurkat tox 60K: -2.1; PTK2B oligo ant: 0.08

What do the screens show for `Cc1cc(C(=O)COc2ccc(-c3nnco3)cc2)c(C)n1Cc1ccccc1`?
HUVEC inhibit: 81.3; Fibroblast inh: 83.1; cytoskel mod: -5.1; H69AR growth 86K: 99.5; PTK2B oligo ant: 0.45

Results for O=C(OCN1C(=O)c2ccccc2C1=O)C1CCCCC1 ?
HUVEC inhibit: 94.8; Fibroblast inh: 107.4; cytoskel mod: -20.4; H69AR growth 86K: 95.6; Jurkat tox 60K: -0.4; PTK2B oligo ant: 0.92

How did C=CCOc1ccc2nc(NC(=O)OC)[nH]c2c1 do in these assays?
HUVEC inhibit: 47.1; Fibroblast inh: 48.5*; cytoskel mod: -3.5; H69AR growth 86K: 32.9*; PTK2B oligo ant: -0.72

What do the screens show for `O=[N+]([O-])/C=C/c1c(OCc2ccccc2)ccc2ccccc12`?
HUVEC inhibit: 26.8*; Fibroblast inh: 7.6*; H69AR growth 86K: 2.8*; PTK2B oligo ant: 1.51

What do the screens show for `CCOc1ccccc1NC(=O)c1cc(Cl)ccc1NC(=O)c1ccco1`?
HUVEC inhibit: 50.4; Fibroblast inh: 93.0; cytoskel mod: -3.2; H69AR growth 86K: 29.5*; Jurkat tox 60K: -0.8; PTK2B oligo ant: 0.36

Results for CC(C)Oc1ccc(N2CC(C(=O)OCC(=O)NCc3ccccc3)CC2=O)cc1 (centres undefined) ?
cytoskel mod: 5.7; PTK2B oligo ant: 1.35

What do the screens show for `COc1ccc(OC)c(-c2cc(C(=O)Nc3c(C)nn(Cc4ccccc4Cl)c3C)no2)c1`?
HUVEC inhibit: 88.2; Fibroblast inh: 105.8; cytoskel mod: -8.4; H69AR growth 86K: 77.8; Jurkat tox 60K: -4.8; PTK2B oligo ant: -0.21

What do the screens show for `O=C(CC1CCCCC1)Nc1ncn[nH]1`?
HUVEC inhibit: 100.4; Fibroblast inh: 96.5; cytoskel mod: -60.8; H69AR growth 86K: 86.1; PTK2B oligo ant: 0.77

Results for O=C(c1ccco1)N1CCN(c2ncnc3scc(-c4cccs4)c23)CC1 ?
HUVEC inhibit: 68.6; Fibroblast inh: 88.0; cytoskel mod: 35.8; H69AR growth 86K: 43.0; Jurkat tox 60K: 10.5; PTK2B oligo ant: -1.98

What do the screens show for `Oc1c(Cl)cc(Cl)c2c1NCCC2`?
HUVEC inhibit: 67.9; Fibroblast inh: 87.7; cytoskel mod: 18.9; H69AR growth 86K: 4.4*; Jurkat tox 60K: 2.4; PTK2B oligo ant: 0.99

What do the screens show for `Nc1nonc1-c1nc2ccccc2n1Cc1ccc(F)cc1Cl`?
HUVEC inhibit: 57.0; Fibroblast inh: 55.5; cytoskel mod: -9.6; H69AR growth 86K: 39.0*; Jurkat tox 60K: 4.2; PTK2B oligo ant: 0.02

Results for COc1ccc(/C=N/N=C2/NC(=O)C(c3ccccc3)(c3ccccc3)S2)cc1 ?
HUVEC inhibit: 102.4; Fibroblast inh: 108.0; cytoskel mod: -0.6; H69AR growth 86K: 97.8; PTK2B oligo ant: -0.04

What do the screens show for `Fc1ccc(-n2nnnc2-c2cnc(-c3cccs3)nc2C(F)(F)F)cc1`?
cytoskel mod: 1.9; PTK2B oligo ant: -3.66*

How did Cn1c(C(=O)NCCN2CCc3ccccc3C2)cc2c(=O)n(C)c3ccccc3c21 do in these assays?
HUVEC inhibit: 74.0; Fibroblast inh: 84.0; cytoskel mod: -4.4; H69AR growth 86K: 15.1*; Jurkat tox 60K: 3.6

Results for Cn1c(=O)c2c(nc(NCc3ccc4c(c3)OCO4)n2Cc2ccccc2F)n(C)c1=O ?
HUVEC inhibit: 90.7; Fibroblast inh: 103.6; cytoskel mod: 5.6; H69AR growth 86K: 42.8; PTK2B oligo ant: -1.35

What do the screens show for `COc1ccc(OC)c(CCNC(=O)Cn2sc3nc(C)cc(C)c3c2=O)c1`?
HUVEC inhibit: 76.7; Fibroblast inh: 31.4*; cytoskel mod: -0.8; H69AR growth 86K: 0.0*; Jurkat tox 60K: -1.8

Results for Cc1ccc(OC(=S)Nc2ccc(O)cc2)cc1 ?
HUVEC inhibit: 70.2; Fibroblast inh: 96.8; cytoskel mod: 0.6; H69AR growth 86K: 15.1*; PTK2B oligo ant: 1.09

How did COC(=O)c1cc(=O)n(CCc2ccccc2)c(=Nc2ccc(F)cc2)s1 do in these assays?
HUVEC inhibit: 54.1; Fibroblast inh: 88.2; cytoskel mod: -2.3; H69AR growth 86K: 1.3*

What do the screens show for `O=C(CCn1cccc1)NCCc1ccc(Cl)cc1`?
HUVEC inhibit: 100.6; Fibroblast inh: 111.0; cytoskel mod: -6.2; H69AR growth 86K: 97.8; Jurkat tox 60K: -1.8; PTK2B oligo ant: -0.14

What do the screens show for `c1ccc2c(c1)oc1c(NCCN3CCOCC3)ncnc12`?
HUVEC inhibit: 95.9; Fibroblast inh: 102.3; cytoskel mod: 9.5; H69AR growth 86K: 93.1; Jurkat tox 60K: -4.3; PTK2B oligo ant: 1.59

What do the screens show for `Cc1ccc(Nc2nc(N)nc(CN3CCN(Cc4ccc5c(c4)OCO5)CC3)n2)cc1`?
HUVEC inhibit: 89.7; Fibroblast inh: 90.0; cytoskel mod: 0.6; H69AR growth 86K: 78.3; Jurkat tox 60K: -2.5; PTK2B oligo ant: -0.35

How did c1ccc(-c2nn3c(-c4ccncc4)nnc3s2)nc1 do in these assays?
HUVEC inhibit: 94.8; Fibroblast inh: 97.2; H69AR growth 86K: 66.8; Jurkat tox 60K: 9.3

Results for CNC(=O)Nc1ccccc1NC(=O)NC ?
HUVEC inhibit: 103.4; Fibroblast inh: 93.2; cytoskel mod: 0.8; H69AR growth 86K: 85.5; Jurkat tox 60K: 0.5; PTK2B oligo ant: -0.52
